Legend:
[1] = test system: CCRF-CEM; assay: Cytotoxic effect on human leukemia CCRF-CEM cells; format: functional
[2] = test system: DU-145; assay: In vitro cytotoxicity against human prostate DU-145 cells.; format: functional
[3] = target: Epidermal growth factor receptor (Mus musculus, UniProt Q01279); assay: Inhibition of epidermal growth factor receptor phosphorylation in BaF3 mouse lymphoid cells.; format: cell-based
In short: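 BaF3/EGFR cells serum-starved 24 h, then about 10^7 cells/mL treated 2 h at 37 °C with inhibitor at 3-5 concentrations. Chilled 20 min, then given EGF 100 ng/mL for 7 min on ice. Lysates precipitated on concanavalin A beads, run on SDS/PAGE, and immunoblotted with antiphosphotyrosine using ECL detection.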

[4] = test system: HCT-116; assay: In vitro cytotoxicity against human colon HCT116 cell culture.; format: functional
[5] = test system: HOP-62; assay: In vitro cytotoxicity against human lung HOP-62 cells.; format: functional
[6] = test system: MCF7; assay: Inhibition of DNA synthesis in MCF-7 cells.; format: functional, cell-based; conditions: Homo sapiens
In short: (§1)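 Cells seeded at 10^5/well and grown 24 h at 37 °C, then given inhibitor in DMSO at 3-5 concentrations, 3-4 wells each, for 48 h. [3H]thymidine pulse for 2 h. TCA-precipitated label solubilized in perchloric acid and counted.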

[7] = test system: MDA-MB-435; assay: In vitro cytotoxicity against human breast MDA-MB-435 cells.; format: functional
[8] = test system: MCF-10A; assay: Inhibition of DNA synthesis in MCF-10A cells.; format: functional, cell-based; conditions: Homo sapiens; in short: as §1
[9] = test system: OVCAR-3; assay: In vitro cytotoxicity against human ovarian OVCAR-3 cells.; format: functional
[10] = test system: SN12C; assay: In vitro cytotoxicity against human renal SN12C cells.; format: functional
[11] = target: Tyrosine-protein kinase SYK (Homo sapiens, UniProt P43405); assay: In vitro inhibition of Syk protein tyrosine kinase; format: functional
In short: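 Full-length GST-Syk from baculovirus-infected Sf9 cell lysates, held on glutathione-agarose. Stopped with 10 mM EDTA, beads washed, read by scintillation counting. IC50 determined graphically against DMSO control.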

[12] = test system: UACC-62; assay: In vitro cytotoxicity against human melanoma UACC-62 cells.; format: functional
[13] = test system: Cancer cell lines; assay: Mean graph mid point (MGM) for growth inhibition of all human cancer cell lines successfully tested; format: functional
[14] = target: Tubulin beta chain (Bos taurus, UniProt Q6B856); assay: Inhibition of bovine tubulin polymerization
Chain of Tubulin beta chain (Q6B856 whole entry): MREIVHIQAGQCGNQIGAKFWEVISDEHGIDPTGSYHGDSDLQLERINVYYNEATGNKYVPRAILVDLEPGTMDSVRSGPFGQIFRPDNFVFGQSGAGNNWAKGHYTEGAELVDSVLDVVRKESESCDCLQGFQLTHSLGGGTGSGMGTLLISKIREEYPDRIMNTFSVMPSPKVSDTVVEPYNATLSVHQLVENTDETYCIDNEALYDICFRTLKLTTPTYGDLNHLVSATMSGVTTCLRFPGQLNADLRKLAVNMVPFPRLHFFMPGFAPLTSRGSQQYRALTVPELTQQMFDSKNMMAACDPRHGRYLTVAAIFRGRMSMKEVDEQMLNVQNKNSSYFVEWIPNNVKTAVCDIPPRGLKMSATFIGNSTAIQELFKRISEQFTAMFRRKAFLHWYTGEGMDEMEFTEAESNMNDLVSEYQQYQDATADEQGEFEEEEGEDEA
In short: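 Electrophoretically homogeneous bovine brain tubulin. Polymerization followed spectrophotometrically with a temperature jump from 2-4 °C to 30 °C.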

[15] = test system: SF-539; assay: In vitro cytotoxicity against human CNS SF-539 cells.; format: functional
[16] = target: Tubulin beta chain (Bos taurus) (UniProt Q6B856); assay: Percentage inhibition of binding of [3H]colchicine to tubulin at 50 uM
Chain of Tubulin beta chain (Bos taurus) (Q6B856 whole entry): as above

[17] = target: Tubulin beta chain (Bos taurus) (UniProt Q6B856); conditions: 5 uM
[18] = test system: cancer cell lines (55); assay: Mean graph midpoint (MGM) for growth inhibition of all human cancer cell lines (55); format: functional

Chain of Epidermal growth factor receptor (Q01279 whole entry): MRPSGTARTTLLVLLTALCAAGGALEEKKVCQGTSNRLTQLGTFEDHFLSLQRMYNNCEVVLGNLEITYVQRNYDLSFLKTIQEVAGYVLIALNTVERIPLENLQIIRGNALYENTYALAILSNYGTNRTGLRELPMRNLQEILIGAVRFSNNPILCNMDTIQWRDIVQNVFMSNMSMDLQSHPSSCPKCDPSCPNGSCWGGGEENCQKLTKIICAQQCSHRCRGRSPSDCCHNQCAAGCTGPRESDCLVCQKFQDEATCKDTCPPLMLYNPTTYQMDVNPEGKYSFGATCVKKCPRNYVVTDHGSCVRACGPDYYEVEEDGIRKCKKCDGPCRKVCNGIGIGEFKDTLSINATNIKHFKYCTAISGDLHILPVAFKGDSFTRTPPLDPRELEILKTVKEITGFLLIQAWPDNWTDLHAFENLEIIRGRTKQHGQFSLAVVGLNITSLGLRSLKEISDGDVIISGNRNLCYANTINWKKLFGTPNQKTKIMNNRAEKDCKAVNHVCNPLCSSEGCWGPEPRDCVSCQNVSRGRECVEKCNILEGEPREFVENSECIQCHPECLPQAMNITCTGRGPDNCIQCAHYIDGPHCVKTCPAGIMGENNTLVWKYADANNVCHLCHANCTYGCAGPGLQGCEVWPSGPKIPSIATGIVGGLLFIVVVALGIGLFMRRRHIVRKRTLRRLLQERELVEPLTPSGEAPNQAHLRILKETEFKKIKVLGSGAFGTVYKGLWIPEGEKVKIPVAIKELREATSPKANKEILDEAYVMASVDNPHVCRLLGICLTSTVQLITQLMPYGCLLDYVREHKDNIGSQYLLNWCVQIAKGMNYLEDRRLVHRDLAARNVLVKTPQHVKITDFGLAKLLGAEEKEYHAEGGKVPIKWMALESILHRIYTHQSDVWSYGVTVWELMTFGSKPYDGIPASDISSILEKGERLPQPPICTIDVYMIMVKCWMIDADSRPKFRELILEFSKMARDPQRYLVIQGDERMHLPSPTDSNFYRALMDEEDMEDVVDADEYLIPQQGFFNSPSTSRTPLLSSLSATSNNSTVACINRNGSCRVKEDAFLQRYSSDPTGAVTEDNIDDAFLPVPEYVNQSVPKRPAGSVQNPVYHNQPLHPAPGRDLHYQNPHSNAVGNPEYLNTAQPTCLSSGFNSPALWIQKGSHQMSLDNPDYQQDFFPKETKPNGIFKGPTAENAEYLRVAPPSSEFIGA

O=C(NCCCc1ccccc1)c1cc(NCc2cc(O)ccc2O)ccc1O
GI50 [1]: 2400 nM
GI50 [2]: 8.4 µM
IC50 [3]: 1 µM
GI50 [4]: 24 µM
GI50 [5]: 22 µM
IC50 [6]: 2 µM
GI50 [7]: 18 µM
IC50 [8]: 2 µM
GI50 [9]: 6.5 µM
GI50 [10]: 15 µM
IC50 [11]: 28 µM
GI50 [12]: 14 µM
MGM [13]: 13.2 µM
IC50 [14]: 5 µM
GI50 [15]: 16 µM

O=C(NCCCc1ccccc1)c1ccc(NCc2cc(O)ccc2O)cc1
GI50 [1]: 830 nM
GI50 [2]: 13 µM
IC50 [3]: 33 µM
GI50 [4]: 6.4 µM
GI50 [5]: 16 µM
IC50 [6]: 0.4 µM
GI50 [7]: 5.8 µM
IC50 [8]: 3 µM
GI50 [9]: 3 µM
GI50 [10]: 3.2 µM
IC50 [11]: 35 µM
GI50 [12]: 7.9 µM
MGM [13]: 5.3 µM
IC50 [14]: 5.7 µM
GI50 [15]: 3.4 µM

O=C(NCCN1CCOCC1)c1cc(NCc2cc(O)ccc2O)ccc1O
GI50 [1]: 1800 nM
GI50 [2]: 17 µM
IC50 [3]: > 50 µM
GI50 [4]: 20 µM
IC50 [6]: 14 µM
GI50 [7]: 13 µM
IC50 [8]: 16 µM
GI50 [9]: 87 µM
GI50 [10]: 22 µM
IC50 [11]: 1.5 µM
GI50 [12]: 17 µM
MGM [13]: 19.5 µM
IC50 [14]: 2.1 µM
Inhibition [16]: 34%
GI50 [15]: 19 µM

O=C(NCCc1ccc(Cl)cc1)c1cc(NCc2cc(O)ccc2O)ccc1O
GI50 [1]: 1600 nM
GI50 [2]: 16 µM
IC50 [3]: 46 µM
GI50 [4]: 15 µM
GI50 [5]: 17 µM
IC50 [6]: 13 µM
GI50 [7]: 20 µM
IC50 [8]: 9 µM
GI50 [9]: 5.9 µM
GI50 [10]: 9.8 µM
IC50 [11]: 25 µM
GI50 [12]: 13 µM
MGM [13]: 10 µM
IC50 [14]: 3.2 µM
GI50 [15]: 8.4 µM

O=C(NCCc1ccccn1)c1cc(NCc2cc(O)ccc2O)ccc1O
GI50 [1]: 1000 nM
GI50 [2]: 17 µM
IC50 [3]: 15 µM
GI50 [4]: 17 µM
GI50 [5]: 20 µM
IC50 [6]: 11 µM
GI50 [7]: 13 µM
IC50 [8]: 7 µM
GI50 [9]: 17 µM
GI50 [10]: 19 µM
GI50 [12]: 17 µM
MGM [13]: 16 µM
IC50 [14]: 3.6 µM
GI50 [15]: 29 µM

O=C(NCc1ccccc1)c1ccc(NCc2cc(O)ccc2O)cc1
GI50 [1]: 2700 nM
GI50 [2]: 15 µM
IC50 [3]: > 100 µM
GI50 [4]: 10 µM
GI50 [5]: 20 µM
IC50 [6]: 16 µM
GI50 [7]: 12 µM
IC50 [8]: 34 µM
GI50 [9]: 6.8 µM
GI50 [10]: 9.7 µM
IC50 [11]: 18 µM
GI50 [12]: 12 µM
MGM [13]: 8.8 µM
GI50 [15]: 9.7 µM

O=C(NCCc1ccc(Br)cc1)c1cc(NCc2cc(O)ccc2O)ccc1O
GI50 [2]: 16 µM
IC50 [3]: 35 µM
GI50 [4]: 7.6 µM
GI50 [5]: 18 µM
IC50 [6]: 7 µM
GI50 [7]: 10 µM
IC50 [8]: 6 µM
GI50 [9]: 4.2 µM
GI50 [10]: 6.3 µM
IC50 [11]: 45 µM
GI50 [12]: 8.6 µM
MGM [13]: 7.6 µM
IC50 [14]: 4.2 µM
GI50 [15]: 15.8 µM

O=C(NCCc1ccccc1)c1cc(NCc2cc(O)ccc2O)ccc1O
GI50 [1]: 2700 nM
GI50 [2]: 16 µM
IC50 [3]: 10 µM
GI50 [4]: 18 µM
GI50 [5]: 20 µM
IC50 [6]: 9 µM
GI50 [7]: 19 µM
IC50 [8]: 11 µM
GI50 [9]: 7.7 µM
GI50 [10]: 18 µM
IC50 [11]: 5 µM
GI50 [12]: 14 µM
MGM [13]: 14.8 µM
IC50 [14]: 3.6 µM
GI50 [15]: 17 µM

COc1ccc(CCNC(=O)c2cc(NCc3cc(O)ccc3O)ccc2O)cc1
GI50 [1]: 3200 nM
GI50 [2]: 21 µM
IC50 [3]: > 100 µM
GI50 [4]: 23 µM
GI50 [5]: 12 µM
IC50 [6]: 14 µM
GI50 [7]: 16 µM
IC50 [8]: 11 µM
GI50 [9]: 5.5 µM
GI50 [10]: 72 µM
IC50 [11]: 50 µM
GI50 [12]: 14 µM
MGM [13]: 15.4 µM
IC50 [14]: 4.2 µM
GI50 [15]: 16 µM

O=C(NCCc1ccc(O)cc1)c1cc(NCc2cc(O)ccc2O)ccc1O
GI50 [2]: 17 µM
IC50 [3]: 300 µM
GI50 [4]: 16 µM
GI50 [5]: 2.5 µM
IC50 [6]: 16 µM
GI50 [7]: 23 µM
IC50 [8]: 15 µM
GI50 [9]: 62 µM
GI50 [10]: 19 µM
IC50 [11]: 5 µM
GI50 [12]: 18 µM
MGM [13]: 20.4 µM
IC50 [14]: 4.5 µM
GI50 [15]: 2.5 µM

O=C(NCc1ccccc1)c1cc(NCc2cc(O)ccc2O)ccc1O
GI50 [1]: 3200 nM
GI50 [2]: 16 µM
IC50 [3]: 8 µM
GI50 [4]: 17 µM
GI50 [5]: 23 µM
IC50 [6]: 17 µM
GI50 [7]: 30 µM
IC50 [8]: 17 µM
GI50 [9]: 21 µM
GI50 [10]: 12 µM
IC50 [11]: 25 µM
GI50 [12]: 15 µM
MGM [13]: 15.5 µM
IC50 [14]: 3.2 µM
GI50 [15]: 21 µM

O=C(NCCc1ccccc1)c1cccc(NCc2cc(O)ccc2O)c1
GI50 [1]: 4400 nM
GI50 [2]: 17 µM
IC50 [3]: 500 µM
GI50 [4]: 16 µM
GI50 [5]: 3.8 µM
IC50 [6]: 5 µM
GI50 [7]: 15 µM
IC50 [8]: 6 µM
GI50 [9]: 2.8 µM
GI50 [10]: 13 µM
IC50 [11]: > 100 µM
GI50 [12]: 13 µM
MGM [13]: 12.1 µM
IC50 [14]: 6.9 µM
GI50 [15]: 15 µM

O=C(NCCc1ccc(F)cc1)c1cc(NCc2cc(O)ccc2O)ccc1O
GI50 [1]: 290 nM
GI50 [2]: 18 µM
IC50 [3]: 4 µM
GI50 [4]: 9.2 µM
GI50 [5]: 12 µM
IC50 [6]: 12 µM
GI50 [7]: 13 µM
IC50 [8]: 10 µM
GI50 [9]: 11 µM
GI50 [10]: 7.7 µM
IC50 [11]: 5 µM
GI50 [12]: 7.8 µM
MGM [13]: 0.35 µM
IC50 [14]: 4 µM
Inhibition [16]: 38%
GI50 [15]: 9.2 µM

CCCCCCNC(=O)c1cc(NCc2cc(O)ccc2O)ccc1O
GI50 [1]: 560 nM
GI50 [2]: 15 µM
IC50 [3]: 14 µM
GI50 [4]: 17 µM
GI50 [5]: 19 µM
IC50 [6]: 11 µM
GI50 [7]: 15 µM
IC50 [8]: 14 µM
GI50 [9]: 4 µM
GI50 [10]: 6.1 µM
GI50 [12]: 12 µM
MGM [13]: 8.7 µM
IC50 [14]: 3.6 µM
Inhibition [16]: 45%
GI50 [15]: 2.3 µM

CCCCCCCCCCCCNC(=O)c1cc(NCc2cc(O)ccc2O)ccc1O
GI50 [1]: 340 nM
GI50 [2]: 11 µM
IC50 [3]: 35 µM
GI50 [4]: 2.1 µM
GI50 [5]: 3.8 µM
IC50 [6]: 1 µM
GI50 [7]: 3.2 µM
IC50 [8]: 3 µM
GI50 [9]: 1.9 µM
GI50 [10]: 2.6 µM
IC50 [11]: 50 µM
GI50 [12]: 3.2 µM
MGM [13]: 2.7 µM
IC50 [14]: > 40 µM
GI50 [15]: 20 µM

O=C(NCCc1ccccc1)c1ccc(NCc2cc(O)ccc2O)cc1
GI50 [1]: 590 nM
GI50 [2]: 14 µM
IC50 [3]: > 200 µM
GI50 [4]: 7.4 µM
GI50 [5]: 13 µM
IC50 [6]: 3 µM
GI50 [7]: 5.1 µM
IC50 [8]: 7 µM
GI50 [9]: 2.7 µM
GI50 [10]: 7.4 µM
IC50 [11]: 5 µM
GI50 [12]: 9.4 µM
MGM [13]: 6.4 µM
IC50 [14]: 4.9 µM
GI50 [15]: 8.5 µM

COc1ccc(/C=C\c2cc(OC)c(OC)c(OC)c2)cc1O
Inhibition [17]: 98%

CC(C)CCCC(C)[C@H]1CC[C@H]2[C@@H]3CCC4C[C@@H](NC(=O)c5cc(NCc6cc(O)ccc6O)ccc5O)CC[C@]4(C)[C@H]3CC[C@]12C (stereo partly specified)
IC50 [6]: > 50 µM
MGM [18]: >100 µM
IC50 [14]: > 40 µM

O=C(NC1CCc2ccccc2C1)c1cc(NCc2cc(O)ccc2O)ccc1O (stereo unspecified)
GI50 [1]: 1400 nM
GI50 [2]: 17 µM
IC50 [3]: 4 µM
GI50 [4]: 16 µM
GI50 [5]: 17 µM
IC50 [6]: 10 µM
GI50 [7]: 9.2 µM
IC50 [8]: 6 µM
GI50 [9]: 7.9 µM
GI50 [10]: 18 µM
IC50 [11]: 8 µM
GI50 [12]: 14 µM
MGM [13]: 11.2 µM
IC50 [14]: 5.3 µM
GI50 [15]: 2.7 µM
